ChEMBL document CHEMBL1146632, “Styrylheterocycles: a novel class of inhibitors on lipopolysaccharide-Induced nitric oxide production” (Bioorg Med Chem Lett, 2003)

What follows are compounds tested on RAW264.7 (assay: Inhibitory activity of the compound against nitric oxide production in lipopolysaccharide-activated mouse macrophage RAW264.7 cells).

Compound	IC50
COc1cc(/C=C/c2ccsc2)cc(OC)c1OC	7.8 µM

Each compound was assayed on RAW264.7 (assay: Inhibitory activity against nitric oxide production in lipopolysaccharide-activated mouse macrophage RAW264.7 cells).
Format: functional, cell-based
Method in brief: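 RAW264.7 cells in phenol-red-free DMEM with 10% FBS were plated at 8×10⁵ cells/mL and grown 24 h. The medium was then renewed, and cells were exposed to LPS with or without test sample for 20 h. Nitrite in the medium, taken as the NO indicator, was measured in triplicate with Griess reagent (0.1% naphthylethylenediamine, 1% sulfanilamide, 5% H₃PO₄). Inhibition was calculated as % of the vehicle-treated control, and IC₅₀ was taken from dose-response curves.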

Compound	IC50
COc1cc(/C=C\c2ccoc2)cc(OC)c1OC	6.6 µM
COc1ccc(/C=C/c2cccs2)cc1	> 50 µM
COc1ccc(/C=C\c2cccs2)cc1	> 50 µM
COc1cc(/C=C\c2cccs2)cc(OC)c1	> 50 µM
COc1cc(/C=C\c2ccsc2)cc(OC)c1OC	5.6 µM
COc1cc(/C=C/c2cccs2)cc(OC)c1OC	5.3 µM
COc1cc(/C=C/c2cccs2)cc(OC)c1	> 50 µM
COc1cc(/C=C/c2ccco2)cc(OC)c1OC	5.9 µM
COc1cc(/C=C/c2ccoc2)cc(OC)c1OC	9.5 µM
Oc1ccc(/C=C/c2cc(O)cc(O)c2)cc1 [RESVERATROL]	15.9 µM
